How the values were obtained:
[1] = target: T1, Amine oxidase [flavin-containing] A (Homo sapiens, UniProt P21397); experiment: Inhibition of human recombinant MAO-A expressed in insect BT1-TN-5B1-4 cells assessed as production of hydrogen peroxide from p-tyramine at 100 uM up to 15 mins by amplex red-based fluorometric assay; details: 0.25 h; for inhibition (INH): 100 µM
T1 sequence (P21397 whole entry): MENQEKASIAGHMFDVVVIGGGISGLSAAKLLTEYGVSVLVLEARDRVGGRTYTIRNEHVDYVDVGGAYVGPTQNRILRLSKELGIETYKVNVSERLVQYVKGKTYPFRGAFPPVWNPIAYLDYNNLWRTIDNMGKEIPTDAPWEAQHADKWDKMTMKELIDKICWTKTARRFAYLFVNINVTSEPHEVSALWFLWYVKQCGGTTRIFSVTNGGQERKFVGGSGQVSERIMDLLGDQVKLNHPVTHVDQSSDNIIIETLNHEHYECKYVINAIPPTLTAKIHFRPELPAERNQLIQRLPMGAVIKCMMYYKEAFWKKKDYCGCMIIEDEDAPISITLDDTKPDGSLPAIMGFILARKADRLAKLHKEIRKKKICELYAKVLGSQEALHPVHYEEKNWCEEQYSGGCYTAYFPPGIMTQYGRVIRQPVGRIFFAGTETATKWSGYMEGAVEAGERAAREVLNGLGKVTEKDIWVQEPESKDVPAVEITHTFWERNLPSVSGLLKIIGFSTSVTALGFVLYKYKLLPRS
Method in brief: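 Recombinant hMAO-A came from microsomes of baculovirus-infected BTI-TN-5B1-4 insect cells, at 1.1 μg protein. It was preincubated with the test drug in 0.05 M sodium phosphate, pH 7.4, for 15 min at 37 °C. The reaction was started with 200 μM Amplex Red, 1 U/mL HRP and 1 mM p-tyramine (final). H2O2-derived resorufin fluorescence (ex 545, em 590 nm) was read over 15 min. Enzyme-free background was subtracted against vehicle controls. 100 μM was the highest concentration tested.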

[2] = target: T2, Amine oxidase [flavin-containing] B (Homo sapiens, UniProt P27338); experiment: Inhibition of human recombinant MAO-B expressed in insect BT1-TN-5B1-4 cells assessed as production of hydrogen peroxide from p-tyramine up to 15 mins by amplex red-based fluorometric assay; type: cell-based
T2 sequence (P27338 whole entry): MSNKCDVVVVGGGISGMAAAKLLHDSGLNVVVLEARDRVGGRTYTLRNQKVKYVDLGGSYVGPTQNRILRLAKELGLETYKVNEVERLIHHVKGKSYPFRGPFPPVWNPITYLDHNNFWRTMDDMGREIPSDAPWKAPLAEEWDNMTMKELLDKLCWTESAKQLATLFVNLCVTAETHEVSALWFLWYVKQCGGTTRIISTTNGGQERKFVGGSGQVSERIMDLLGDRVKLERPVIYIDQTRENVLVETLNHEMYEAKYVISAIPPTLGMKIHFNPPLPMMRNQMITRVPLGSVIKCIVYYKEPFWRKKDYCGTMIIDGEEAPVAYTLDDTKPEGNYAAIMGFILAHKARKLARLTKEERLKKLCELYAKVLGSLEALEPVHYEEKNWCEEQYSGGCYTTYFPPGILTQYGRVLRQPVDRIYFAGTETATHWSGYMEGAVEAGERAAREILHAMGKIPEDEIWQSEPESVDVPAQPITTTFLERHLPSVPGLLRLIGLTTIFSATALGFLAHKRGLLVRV

Homo sapiens = species on record: Homo sapiens; experiment: Selectivity index, ratio of IC50 for human recombinant MAO-A to IC50 for human recombinant MAO-B
[3] = target: T2, Amine oxidase [flavin-containing] B; experiment: Inhibition of human recombinant MAO-B expressed in insect BT1-TN-5B1-4 cells assessed as production of hydrogen peroxide from p-tyramine at 100 uM up to 15 mins by amplex red-based fluorometric assay; details: 0.25 h
Method in brief: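 hMAO-B was used as microsomes from BTI-TN-5B1-4 insect cells infected with recombinant baculovirus, at 7.5 μg protein. It was preincubated for 15 min at 37 °C with the test drug in sodium phosphate buffer, 0.05 M, pH 7.4. The reaction was then started with final 200 μM Amplex Red, 1 U/mL horseradish peroxidase and 1 mM p-tyramine. Resorufin fluorescence (545/590 nm) was followed at 37 °C for 15 min, minus the no-enzyme background and relative to vehicle controls. The top concentration was 100 μM.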

[4] = target: T1, Amine oxidase [flavin-containing] A; experiment: Inhibition of human recombinant MAO-A expressed in insect BT1-TN-5B1-4 cells assessed as production of hydrogen peroxide from p-tyramine up to 15 mins by amplex red-based fluorometric assay

| SMILES | inhibition (INH) [1] | IC50 [2] | Ratio IC50 (Homo sapiens) | inhibition at 100 µM [1] | inhibition (INH) [3] | IC50 [4] |
| --- | --- | --- | --- | --- | --- | --- |
| CC(=O)COc1ccc2oc(=O)c(-c3ccc(C)cc3)cc2c1 | Not Active | 5520 nM | > 18 |  |  |  |
| CC(=O)COc1cccc(-c2cc3cc(C)ccc3oc2=O)c1 |  | 180 nM | > 555 | 40% |  |  |
| COc1cc(-c2cc3cc(C)ccc3oc2=O)c(Br)c(OC)c1OC | Not Active |  |  |  | Not Active |  |
| COc1cc(OC)cc(-c2cc3cc(C)ccc3oc2=O)c1 | Not Active |  | > 11100 |  |  |  |
| Cc1ccc(-c2cc3cc(O)ccc3oc2=O)cc1 |  | 67.1 nM | 372 |  |  | 24900 nM |
| Cc1ccc2oc(=O)c(-c3ccc(O)cc3)cc2c1 | Not Active |  |  |  |  |  |
| Cc1ccc(-c2cc3cc(OC4CCCC4)ccc3oc2=O)cc1 | Not Active | 14500 nM | > 6.9 |  |  |  |
| Cc1ccc2oc(=O)c(-c3ccccc3)cc2c1 | Not Active |  | > 352 |  |  |  |
| Cc1ccc2oc(=O)c(-c3ccccc3O)cc2c1 |  | 120 nM | 180 |  |  | 21600 nM |

Next, values leading:

| inhibition (INH) [1] | IC50 [2] | Ratio IC50 (Homo sapiens) | inhibition at 100 µM [1] | inhibition (INH) [3] | IC50 [4] | SMILES |
| --- | --- | --- | --- | --- | --- | --- |
| Not Active |  | > 125000 |  |  |  | COc1cccc(-c2cc3cc(C)ccc3oc2=O)c1 |
| Not Active | 17.1 nM | > 5880 |  |  |  | COc1ccc2oc(=O)c(-c3cccc(C)c3)cc2c1 |
|  | 650 nM | 54 |  |  | 35000 nM | Cc1ccc2oc(=O)c(-c3cccc(O)c3)cc2c1 |
| Not Active | 3.25 nM | > 31200 |  |  |  | COc1cc(-c2cc3cc(C)ccc3oc2=O)ccc1Br |
| Not Active |  |  |  |  |  | Cc1ccc(-c2cc3cc(C)ccc3oc2=O)cc1 |
| Not Active | 54000 nM | > 1.9 |  |  |  | COc1cc(OC)c(Br)c(-c2cc3cc(C)ccc3oc2=O)c1 |
| Not Active |  | > 623 |  |  |  | COc1cc(-c2cc3cc(C)ccc3oc2=O)cc(OC)c1OC |
| Not Active | 0.74 nM | > 136000 |  |  |  | COc1ccc(-c2cc3cc(C)ccc3oc2=O)cc1Br |
| Not Active |  | > 7660 |  |  |  | COc1ccc(-c2cc3cc(C)ccc3oc2=O)cc1 |
|  | 15 nM | > 6670 | 40% |  |  | Cc1cccc(-c2cc3cc(C)ccc3oc2=O)c1 |
| Not Active |  |  |  | Not Active |  | COc1ccccc1-c1cc2cc(C)ccc2oc1=O |
| Not Active | 1.52 nM | > 6790 |  |  |  | COc1ccc2oc(=O)c(-c3ccc(C)cc3)cc2c1 |
|  | 2.73 nM | 9210 |  |  | 25100 nM | COc1ccc(-c2cc3cc(C)ccc3oc2=O)cc1OC |
